Published values of several laboratories.
Compare with care: the assays were run in different laboratories.
Target: Mitogen-activated protein kinase 13 (MAPK13, Homo sapiens, UniProt O15264)
Residues used in one study (O15264 1-365): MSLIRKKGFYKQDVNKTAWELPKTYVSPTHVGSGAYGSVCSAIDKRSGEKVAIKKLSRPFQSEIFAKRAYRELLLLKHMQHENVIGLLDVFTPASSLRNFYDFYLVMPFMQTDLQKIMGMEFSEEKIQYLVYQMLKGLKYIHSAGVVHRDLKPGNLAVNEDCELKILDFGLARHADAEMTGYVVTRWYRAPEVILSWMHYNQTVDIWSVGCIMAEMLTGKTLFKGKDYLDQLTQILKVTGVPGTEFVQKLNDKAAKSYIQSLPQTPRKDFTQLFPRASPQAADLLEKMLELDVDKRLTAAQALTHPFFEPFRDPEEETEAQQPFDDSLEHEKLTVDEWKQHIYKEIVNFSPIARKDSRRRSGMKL

Cc1cc(NC(=O)c2cccc3cc(-c4cccc5[nH]nc(N)c45)ccc23)ccc1F — activity vs control (enzyme activity, inhibitor; 0.1 µM): 101%
Cc1cnc(NC2CCOCC2)nc1-n1cnc(C(=O)NC(CN)c2cc(F)cc(Cl)c2)c1 (centres unmarked) — remaining activity (enzyme activity, inhibitor, radiometric; 1 µM): 28%
O=C(O)c1cc(-c2ccc(C3CCNCC3)cc2)c2ccc(-c3ccc(C(F)(F)F)cc3)cc2c1 — remaining binding (cell-free assay, competition with immobilised ligand; 1 µM): 97%
COc1cc2ncnc(Nc3ccc(Oc4ccccc4)c(C)c3C)c2cc1OC — inhibition (enzyme activity, inhibitor; 1 µM): 2%
CN(C)C1CCN(CC#Cc2nn(C3CCCC3)c3nc(NCc4ccccc4)ncc23)C1 (centres unmarked) — inhibition (enzyme activity, inhibitor, FRET; 1 µM): 0%
Cc1ccc(Nc2nccc(N(C)c3ccc4c(C)n(C)nc4c3)n2)cc1S(N)(=O)=O — inhibition (enzyme activity, inhibitor; 0.3 µM): -11%
Cc1nc(Cc2cccc(C(F)(F)F)c2)sc1-c1ccc(C(N)=O)nc1 — remaining binding (cell-free assay, competition with immobilised ligand; 1 µM): 99%
Cn1c(=O)n(-c2ccc(C(C)(C)C#N)cc2)c2c3cc(-c4cnc5ccccc5c4)ccc3ncc21 — remaining activity (enzyme activity, inhibitor; 10 µM): 100%
CN1CCC2(CC1)NC(=O)c1c(c3ccc(Cl)c(Cl)c3n1C)C2C#N (racemic) — ΔTm (thermal stability, DSF; 10 µM): 0.4 °C
CNC(=O)Nc1ccc2c(c1)[C@@]1(CC2)OC(=O)N(CC(=O)N(Cc2ccc(F)cc2)[C@@H](C)C(F)(F)F)C1=O — remaining binding (cell-free assay, competition with immobilised ligand; 1 µM): 97%
Cn1c2c(c3ccc(Cl)c(Cl)c31)C(C#N)C1(CCNCC1)NC2=O (racemic) — ΔTm (thermal stability, DSF; 10 µM): 0.5 °C
Cc1noc([C@H]2C[C@@H](c3ccc(C(F)(F)F)cc3)CN(C(=O)N3CCS(=O)(=O)C3)C2)n1 — remaining binding (cell-free assay, competition with immobilised ligand; 1 µM): 100%
O=C(Nc1cnn(-c2csc(C(=O)NC3COC3)c2)c1)Nc1ccccc1Cl — remaining activity (enzyme activity, inhibitor; 5 µM): 122%
CCN(CC)c1ccc(C2=NNC(=O)CC2C)cc1[N+](=O)[O-] (centres unmarked) — remaining activity (enzyme activity, inhibitor; 10 µM): 97%
CC(=O)Nc1c(C(C)=O)c(=O)n(C)c2nc(-c3ccc(Cl)cc3Cl)c(-c3ccc(Cl)cc3)cc12 — remaining binding (cell-free assay, competition with immobilised ligand; 1 µM): 100%
COc1cc2c(Nc3ccc(Br)cc3F)ncnc2cc1OCC1CCN(C)CC1 — remaining signal (cell-free assay; 0.5 µM): 95.5%
Nc1nc(Nc2ccccc2)sc1C(=O)c1c(F)cccc1F — remaining activity (enzyme activity, inhibitor; 10 µM): 62%
Cn1c2c(Cl)c(Cl)ccc2c2cn[nH]c(=O)c21 — ΔTm (thermal stability, DSF; 10 µM): 0 °C
COc1cc(Nc2cnc(C#N)c(O[C@H](C)CN(C)C)n2)ncc1-c1cnn(C)c1 — remaining activity (enzyme activity, inhibitor, radiometric; 10 µM): 73%
CNC(=O)c1ccc(Nc2ncc(C(F)(F)F)c(NCc3nccnc3N(C)S(C)(=O)=O)n2)cc1 — remaining binding (cell-free assay, competition with immobilised ligand; 0.1 µM): 91%
